# Starred links: 1 amine or outer side, 2 acyl side, 3 side chain; linkers in the order of their positions; H or OH if unused. Positions of bridges follow the written chain, without caps; N, C: chain ends. Non-standard residues stand in square brackets, D forms with d. Residues, ends and D or L forms follow the SMILES beside them. No end group written: not given here. *: point of attachment. X1 = NC(=O)CC[C@@H]1NC(=O)[C@H](CO)N=C1N[C@@H](CO)C(=O)*; X2 = NC(=O)C[C@H](N[*:1])c1nc(C(=O)[*:2])cs1; X4 = NC(=O)C[C@H](N[*:1])c1nc(C(=O)[*:2])co1; X3 = O=C(c1csc([C@H](CO)N[*:1])n1)[*:2]
# B1: BacA from Sinorhizobium meliloti (natural protein, S. meliloti, UniProt Q08120 1-420, looked up)
# chain: MFQSFFPKPKLFFISSAVWSLLAVLAWYAGGRDIGAYLGLPPLPPGQEPVIGVSVFWSTPFLWFYIYYAVVAGLFAAFWFAYSPHRWQYWSVLGTALIIFNTYFSVQVSVAINAWYGPFYDLIQQALARTAPVTAGQLYSGMIGFSGIAFVAVTVGVLNLFFVSHYIFRWRTAMNEFYVAHWPRLRHVEGASQRVQEDTMRFSSTVERLGVGLVSSIMTLIAFLPVLFKFSEQVNVLPIVGEIPHALVWAAVFWSVFGTVFLAAVGIKLPGLEFRNQRVEAAYRKELVYGEDHEDRADPITLAQLFDNVRRNYFRLYFHYMYFNIARIFYLQADNLFGTFVLVPAIVAGKLTLGVMNQVLNVFGQVRESFQYLVNSWTTIVELLSIYKRLKAFESVLVDEPLPEIDRQFIDAGGKEELAL
# B2: Escherichia coli inner membrane transporter SbmA (natural protein, E. coli)
# chain: MFKSFFPKPGTFFLSAFVWALIAVIFWQAGGGDWVARITGASGQIPISAARFWSLDFLIFYAYYIVCVGLFALFWFIYSPHRWQYWSILGTALIIFVTWFLVEVGVAVNAWYAPFYDLIQTALSSPHKVTIEQFYREVGVFLGIALIAVVISVLNNFFVSHYVFRWRTAMNEYYMANWQQLRHIEGAAQRVQEDTMRFASTLENMGVSFINAIMTLIAFLPVLVTLSAHVPELPIIGHIPYGLVIAAIVWSLMGTGLLAVVGIKLPGLEFKNQRVEAAYRKELVYGEDDATRATPPTVRELFSAVRKNYFRLYFHYMYFNIARILYLQVDNVFGLFLLFPSIVAGTITLGLMTQITNVFGQVRGAFQYLINSWTTLVELMSIYKRLRSFEHELDGDKIQEVTHTLS
# What was measured:
# [1] = test system: E. coli ΔsbmA cells (JW0368) expressing SbmA mutants; assay type: cell-based, Escherichia coli; conditions: for antibiotic sensitivity of cells carrying SbmA Tyr116 mutation: Tyr116 (potential periplasmic gate) mutant
# BacA = biological target: T1, BacA (Rhizobium meliloti, UniProt Q08120); experiment: Microscale thermophoresis; assay type: binding, Sinorhizobium meliloti; conditions: BacA-ND complex; MST
# T1 sequence (Q08120 1-420): B1 chain
# How it was run: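 Purified protein mixed into DDM-solubilized lipid (7.5 mM lipid, 33 mM DDM) for 30 min at 28°C. Alexa Fluor 647–labeled MSP1E3D1 (S22C/A121C) added, then Amberlite XAD-2 overnight at 28°C, and nanodiscs purified by SEC. Labeled nanodiscs (20 nM) incubated 15 min in the dark with test compound in 20 mM K-Hepes pH 8, 150 mM KCl, 0.005% Tween 20 (DMSO 1.25% final). Kd from a 1:1 fit of the MST signal, three independent measurements.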
# [2] = biological target: Escherichia coli inner membrane transporter SbmA (E. coli) (UniProt P0AFY6); experiment: MST
# cryo-EM structure [3] = biological target: the molecule itself; experiment: cryo-EM structure
# cryo-EM structure [4] = biological target: the molecule itself; experiment: cryo-EM structure; remark: listed apart in the source
molecule,measurement,setting,value
"CC(C)C[C@H](NC(=O)CNC(=O)CNC(=O)[C@@H](NC(=O)c1csc([C@H](CC(N)=O)NC(=O)[C@H](C)NC(=O)[C@H](CO)NC(=O)c2coc([C@H](CC(N)=O)NC(=O)[C@H](CO)NC(=O)c3csc([C@H](CO)NC(=O)[C@H](C)NC(=O)c4csc([C@H](CC(N)=O)NC(=O)CNC(=O)[C@@H]5CCCN5C(=O)[C@H](CO)NC5=N[C@@H](CO)C(=O)N[C@H]5CCC(N)=O)n4)n3)n2)n1)[C@@H](C)O)C(=O)O [KLB, klebsazolicin] (X1-PG[X2]A[X3]S[X4]SA[X2]TGGL-OH; C-terminus assumed)",antibiotic sensitivity of cells carrying SbmA Tyr116 mutation,[1],resistant
bleomycin,Kd,BacA,0.019 ± 0.011 µM
same,antibiotic sensitivity of cells carrying SbmA Tyr116 mutation,[1],slightly increased sensitivity
same,antibiotic sensitivity of cells carrying SbmA Tyr368Ala mutant,[1]; Tyr368Ala (first internal gate) mutant,additionally sensitized
klebsazolicin (peptide),Kd,[2],0.849 µM
"microcin J25 (GGAGHVPEYFVGIGTPISFYG; lactam N-8; ends not checked; UniProt Q9X2V7 38-58, looked up) [MccJ25]",antibiotic sensitivity of cells carrying SbmA Tyr116 mutation,[1],resistant
B1,binding result,cryo-EM structure [3],binds
B2,stoichiometry N,cryo-EM structure [4],2

# Source: article PMC8442886 (Science Advances, 2021)
